Source: PMC10239344 (ChemMedChem, 2023)
Where two headings read alike, the source gives them in different places.

Columns and labels:
[1] = target: T1, K. pneumoniae LpxH (KpLpxH) (Klebsiella pneumoniae subsp. pneumoniae, UniProt A6T5R0); details: cited from earlier work; for Percentage Activity of KpLpxH (vi/v0) / Percentage Inhibition of KpLpxH: 0.1 μM inhibitor, previously reported
T1 sequence (A6T5R0 1-240): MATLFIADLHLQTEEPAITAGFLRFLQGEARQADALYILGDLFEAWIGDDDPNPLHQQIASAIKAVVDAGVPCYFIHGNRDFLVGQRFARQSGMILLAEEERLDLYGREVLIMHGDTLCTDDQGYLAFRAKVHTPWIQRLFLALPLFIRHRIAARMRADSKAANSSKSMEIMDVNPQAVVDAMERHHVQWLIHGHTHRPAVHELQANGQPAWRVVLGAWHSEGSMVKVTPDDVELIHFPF

[2] = target: T1, K. pneumoniae LpxH (KpLpxH); assay: LpxE-coupled malachite green LpxH activity assay; format: biochemical
In short: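 Enzyme/inhibitor and substrate mixes were preincubated 10 min at 37 °C, then combined (final 100 μM UDP-DAGn, 10 ng/mL enzyme). Aliquots were EDTA-quenched, then A. aeolicus LpxE 5 μg/mL was added for 30 min at 37 °C. Formic acid stop; malachite green A620. Triplicates; activity normalized to DMSO control; IC50 fit converted to competitive KI.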

| SMILES | Percentage Activity of KpLpxH (vi/v0) [1] | Percentage Inhibition of KpLpxH [1] | Percentage Activity of KpLpxH (vi/v0) ([1]; listed as 2 (JH-LPH-33)) | IC50 ([1]; read-out: IC50 of KpLpxH inhibition, reported value) | Ki ([1]; read-out: KI for KpLpxH, reported value) | Percentage Inhibition of KpLpxH ([2]; 0.1 μM inhibitor) | Ki ([2]; read-out: KI for KpLpxH, from IC50, competitive binding mode, KM 68.1 μM) |
| --- | --- | --- | --- | --- | --- | --- | --- |
| CC(=O)N1CCc2cc(S(=O)(=O)N3CCN(c4cccc(C(F)(F)F)c4)CC3)ccc21 [Compound 1] | 78^[16] % | 22^[16] % | – | – | – | – | – |
| CC(=O)N1CCc2cc(S(=O)(=O)N3CCN(c4cc(Cl)cc(C(F)(F)F)c4)CC3)ccc21 [Compound 2] | 21% | 79^[16] % | 21^[16] % | 26 nM | 10 nM | – | – |
| O=C(CCCCCNC(=O)Nc1ccc(S(=O)(=O)N2CCN(c3cc(Cl)cc(C(F)(F)F)c3)CC2)cc1)NO [Compound 13] | – | – | – | – | – | 97% | 3.1 nM |
